In ChEMBL document CHEMBL4017495, “Identification and Characterization of the First Selective Y4 Receptor Positive Allosteric Modulator” (J Med Chem, 2017):
Activity calls are given as the source filed them. No cut-off for these calls is given here.

What was measured:
[1] = target: T1, Neuropeptide Y receptor type 1/2 (Mus musculus) (UniProt Q04573+P97295); experiment: Positive allosteric modulation of NY1/2 receptor in mouse descending colon mucosa assessed as increase in mucosal antisecretory response to peptide YY at 30 uM preincubated for 5 mins followed by pancreatic polypeptide addition after 20 mins
T1 sequence (P97295 whole entry, looked up): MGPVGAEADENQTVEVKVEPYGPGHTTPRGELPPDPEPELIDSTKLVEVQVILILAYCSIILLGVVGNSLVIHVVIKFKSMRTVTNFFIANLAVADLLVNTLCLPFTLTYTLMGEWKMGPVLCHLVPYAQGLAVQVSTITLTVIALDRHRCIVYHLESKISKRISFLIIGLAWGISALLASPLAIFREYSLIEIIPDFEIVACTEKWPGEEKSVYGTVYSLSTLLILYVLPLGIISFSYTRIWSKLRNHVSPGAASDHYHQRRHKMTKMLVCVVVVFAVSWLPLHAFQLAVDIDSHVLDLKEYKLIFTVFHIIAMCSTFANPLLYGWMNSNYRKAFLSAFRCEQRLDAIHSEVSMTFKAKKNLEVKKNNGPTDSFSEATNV
T1 sequence (Q04573 whole entry, looked up): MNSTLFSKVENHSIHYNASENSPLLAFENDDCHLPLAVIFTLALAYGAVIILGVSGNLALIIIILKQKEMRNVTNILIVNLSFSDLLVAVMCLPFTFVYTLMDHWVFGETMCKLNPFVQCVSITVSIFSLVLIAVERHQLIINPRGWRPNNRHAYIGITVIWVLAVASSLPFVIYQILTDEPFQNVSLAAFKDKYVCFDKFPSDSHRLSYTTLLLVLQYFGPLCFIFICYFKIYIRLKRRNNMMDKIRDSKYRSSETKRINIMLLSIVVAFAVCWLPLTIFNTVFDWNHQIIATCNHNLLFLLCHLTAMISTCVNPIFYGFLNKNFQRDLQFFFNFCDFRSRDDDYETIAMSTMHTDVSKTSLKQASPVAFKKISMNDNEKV
Method in brief: (§1)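 Mouse descending colon mucosa was mounted in Ussing chambers (0.14 cm2 exposed) in oxygenated Krebs–Henseleit at 37 °C, voltage-clamped at 0 mV, with Isc recorded continuously. After a stable basal Isc (20–30 min), basolateral pretreatment was 30 μM compound or DMSO vehicle (0.3%) for 5 min. VIP (10 nM) was given for 5–10 min, then single rat PP additions (3, 10 or 30 nM). PYY (10 nM) followed 20 min later.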

[2] = target: T2, Neuropeptide Y receptor type 4 (Homo sapiens, UniProt P50391); details: 30 uM
T2 sequence (P50391 whole entry): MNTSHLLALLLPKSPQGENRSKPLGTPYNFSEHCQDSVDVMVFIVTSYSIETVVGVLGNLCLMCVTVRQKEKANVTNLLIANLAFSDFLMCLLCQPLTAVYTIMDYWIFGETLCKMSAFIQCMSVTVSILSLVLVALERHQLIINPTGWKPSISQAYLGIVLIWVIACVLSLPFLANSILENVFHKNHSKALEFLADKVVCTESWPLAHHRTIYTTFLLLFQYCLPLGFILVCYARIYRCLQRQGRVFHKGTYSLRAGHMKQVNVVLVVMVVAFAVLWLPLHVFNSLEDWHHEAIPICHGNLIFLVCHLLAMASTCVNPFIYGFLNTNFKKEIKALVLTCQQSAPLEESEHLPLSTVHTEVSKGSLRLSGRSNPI

[3] = target: T2, Neuropeptide Y receptor type 4
[4] = target: T2, Neuropeptide Y receptor type 4; details: HEK293, 30 uM
[5] = target: T2, Neuropeptide Y receptor type 4; remark: listed apart in the source
[6] = target: Neuropeptide Y receptor type 4 (Mus musculus) (UniProt Q61041); experiment: Agonist activity at NY4 receptor in mouse descending colon mucosa assessed as increase in mucosal antisecretory response at 30 uM incubated for 5 mins; method in brief: as §1
Sequence of Neuropeptide Y receptor type 4 (Mus musculus) (Q61041 whole entry): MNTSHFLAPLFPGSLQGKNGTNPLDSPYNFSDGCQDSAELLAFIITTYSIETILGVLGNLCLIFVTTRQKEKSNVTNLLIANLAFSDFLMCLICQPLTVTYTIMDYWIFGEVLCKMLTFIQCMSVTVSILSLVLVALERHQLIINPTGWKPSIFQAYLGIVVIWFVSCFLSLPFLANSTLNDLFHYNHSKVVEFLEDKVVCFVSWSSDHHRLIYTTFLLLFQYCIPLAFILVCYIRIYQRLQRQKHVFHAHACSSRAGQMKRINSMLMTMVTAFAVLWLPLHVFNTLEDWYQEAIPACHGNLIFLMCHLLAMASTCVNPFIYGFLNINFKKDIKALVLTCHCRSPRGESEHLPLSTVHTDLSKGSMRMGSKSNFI

[7] = target: T2, Neuropeptide Y receptor type 4; details: 30 uM; remark: listed apart in the source
[8] = target: T2, Neuropeptide Y receptor type 4; remark: listed apart in the source
[9] = target: T2, Neuropeptide Y receptor type 4; details: HEK293, 30 uM; remark: listed apart in the source
[10] = target: T2, Neuropeptide Y receptor type 4; remark: listed apart in the source
[11] = target: T2, Neuropeptide Y receptor type 4; details: 30 uM; remark: listed apart in the source
[12] = target: T2, Neuropeptide Y receptor type 4; remark: listed apart in the source
[13] = target: T2, Neuropeptide Y receptor type 4; experiment: Positive allosteric modulation of human C-terminal eYFP-fused human NY4 receptor expressed in African green monkey COS7 cells co-expressing delta6Galphaqi4-myr assessed as potentiation of pancreatic polypeptide-mediated Ca2+ flux treated at 20 secs post baseline detection followed by addition of pancreatic polypeptide after 140 secs by Fluo2-AM fluorescent dye based-assay; type: functional, cell-based
Method in brief: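 COS7 cells stably co-expressing Y4R-eYFP and Δ6Gαqi4-myr were seeded overnight. They were loaded with 2.4 μM Fluo2-AM in HBSS/20 mM HEPES/[…] for 60 min at 37 °C, then kept in assay buffer. Fluorescence was read at ex 485/em 525 nm. Compound was added after a 20 s baseline and peptide at 140 s. Response was taken as x-fold over basal, normalized to the DMSO control, and fitted to an operational model of allosterism. Duplicates, at least three independent runs.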

[14] = target: T2, Neuropeptide Y receptor type 4; remark: listed apart in the source
[15] = target: T2, Neuropeptide Y receptor type 4; details: HEK293, 30 uM; remark: listed apart in the source
[16] = target: Neuropeptide Y receptor type 4 (Mus musculus) (UniProt Q61041); experiment: Positive allosteric modulation of NY4 receptor in mouse descending colon mucosa assessed as increase in mucosal antisecretory response to pancreatic polypeptide at 30 uM preincubated for 5 mins followed by pancreatic polypeptide addition after 20 mins; method in brief: as §1
[17] = target: T1, Neuropeptide Y receptor type 1/2 (Mus musculus); experiment: Positive allosteric modulation of NY1/2 receptor in mouse descending colon mucosa assessed as increase in mucosal antisecretory response to vasoactive intestinal polypeptide at 30 uM preincubated for 5 mins followed by pancreatic polypeptide addition after 20 mins; method in brief: as §1
[18] = target: T2, Neuropeptide Y receptor type 4; remark: listed apart in the source
[19] = target: T2, Neuropeptide Y receptor type 4; remark: listed apart in the source
[20] = target: T2, Neuropeptide Y receptor type 4; remark: listed apart in the source

Activity [1]: inactive | Emax [2]: 89% | log(activity) [3]: 0.79 | Emax [4]: 118% | pKb [5]: 4.4 | Activity [6]: inactive | Emax [7]: 95% | pKb [8]: 4.4 | Emax [9]: 145% | log(activity) [10]: 0.46 | Emax [11]: 94% | log(activity) [12]: 0.36 | EC50 [13]: 5.1 µM | pKb [14]: 4.4 | Emax [15]: 144% | Activity [16]: Active | Activity [17]: inactive | log(activity) [18]: 0.3 | log(activity) [19]: 0.9 | log(activity) [20]: 0.41
SMILES: CC(C)(C)c1ccc(OC2CCCCC2O)cc1 (stereo not given)
